Consider seven compounds from publication PMC4912417 (Nature chemical biology, 2016).

This test relates to larval zebrafish. Put plainly: Battery of 10 behavioral assays in larval zebrafish. In kind it is in vivo, zebrafish (Danio rerio). To be noted: for Haloperidol-like phenotype (zebrafish motor activity heat maps): Fig. 3b, three wells per drug. A digest of the protocol:
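7 d.p.f. Ekkwill larvae, 8–10 per well in E3, held 1 h at 25 °C, then given compound (<1% DMSO; DMSO-treated control wells) for 1 h at room temperature. Ten-assay battery of red/blue/violet light and 60/70 dB sound, IR-lit video; MI by frame differencing over 10,500 time points. Seven 2-fold concentrations, 12 wells each, triplicate days; magnitude = 5th-percentile-subtracted MI averaged over time.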

For `CN1CCN(CCCN2c3ccccc3Sc3ccc(Cl)cc32)CC1` [prochlorperazine], the “Haloperidol-like phenotype (zebrafish motor activity heat maps)” value (“Haloperidol-like phenotype” for short) was “cause haloperidol-like phenotypes”.

For the compound `O=C(CCCN1CCC(O)(c2ccc(Br)cc2)CC1)c1ccc(F)cc1` [BROMPERIDOL], the “Haloperidol-like phenotype” value is given as “cause haloperidol-like phenotypes”. On to `CN1c2ccccc2C(NCCCCCCC(=O)O)c2ccc(Cl)cc2S1(=O)=O` (stereo not drawn) [Tianeptine], for which the “Effect on behavioral profile (phenotypic distance from control animals)” value (reference set, seven concentrations) is listed as “failed to show an effect”.

Turning to `O=C(CCCN1CC=C(n2c(=O)[nH]c3ccccc32)CC1)c1ccc(F)cc1` [DROPERIDOL], the “Haloperidol-like phenotype” value is given as “cause haloperidol-like phenotypes”. For `O=C(CCCN1CCC(O)(c2ccc(Cl)cc2)CC1)c1ccc(F)cc1` [Haloperidol], the MI magnitude entry (5 μM, 48 wells vs DMSO) is “increased MI magnitude at many points in the time series”. Further, where the note is “lower concentrations (2.5–10 μM)”, the “Shape and average magnitude of the behavioral profile” value is reported as “changed the shape of the behavioral profile without reducing its average magnitude”. For the same compound, the Motor activity result (very high concentrations (20–80 μM)) is given as “reduced motor activity”.

For the compound `CSc1ccc2c(c1)N(CCC1CCCCN1C)c1ccccc1S2` (stereo not drawn) [thioridazine], the “Haloperidol-like phenotype” value is “cause haloperidol-like phenotypes”. As to `c1ccc2c(c1)Nc1ccccc1S2` [phenothiazine], the “Haloperidol-like phenotype” value is given as “cause haloperidol-like phenotypes”.
